Test [1] addresses Delta-type opioid receptor (Homo sapiens, UniProt P41143). Nature of the test: Displacement of [3H]DADLE from human recombinant delta opioid receptor expressed in recombinant hDOR-CHO cells after 2 hrs by liquid scintillation counting. It counts as cell-based. An outline of the steps: (§1)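 Membranes from stably transfected hDOR-CHO or hKOR-CHO cells, washed in ice-cold 10 mM Tris-HCl pH 7.4. Binding in 50 mM Tris-HCl pH 7.4 with protease inhibitors, about 30 µg protein per tube. Radioligand about 2 nM against 10 drug concentrations, triplicate, 2 h at 25 °C, GF/B filtration.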

In test [2] the target is T1, Kappa-type opioid receptor (Homo sapiens, UniProt P41145). Nature of the test: Displacement of [3H]U69,593 from human recombinant kappa opioid receptor expressed in CHO cells after 2 hrs by liquid scintillation counting. It counts as cell-based. In outline:
as §1
(In general: Loss of bound radioactivity is the signal in a displacement assay; it reports binding, not function.)

The target in test [3] is T2, Mu-type opioid receptor (Homo sapiens, UniProt P35372). Nature of the test: Displacement of [3H]DAMGO from human recombinant mu opioid receptor expressed in CHO cells after 2 hrs by liquid scintillation counting. It counts as cell-based.
Test [4] concerns the target T2, Mu-type opioid receptor. Description: Ratio of morphine Ki to compound Ki for human mu opioid receptor.
Test [5] is filed under the species Homo sapiens. Nature of the test: Selectivity ratio Ki for human delta opioid receptor to Ki for human mu opioid receptor. An outline of the steps:
(§2)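 Ki values from radioligand displacement on membranes of stably transfected human receptor CHO cells. […] Incubation 2 h at 25 °C, triplicate, filtration. Ki from pooled logistic IC50 by Cheng-Prusoff; ratio taken against the MOR Ki.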

The species entered for test [6] is Homo sapiens. Description: Selectivity ratio Ki for human kappa opioid receptor to Ki for human mu opioid receptor. In outline: as §2
Test [7] concerns the target T1, Kappa-type opioid receptor. The following applies: CHO.
In test [8] the target is T2, Mu-type opioid receptor. Nature of the test: Ratio of naloxone Ke to compound Ke for human mu opioid receptor.

T1 sequence (P41145 whole entry): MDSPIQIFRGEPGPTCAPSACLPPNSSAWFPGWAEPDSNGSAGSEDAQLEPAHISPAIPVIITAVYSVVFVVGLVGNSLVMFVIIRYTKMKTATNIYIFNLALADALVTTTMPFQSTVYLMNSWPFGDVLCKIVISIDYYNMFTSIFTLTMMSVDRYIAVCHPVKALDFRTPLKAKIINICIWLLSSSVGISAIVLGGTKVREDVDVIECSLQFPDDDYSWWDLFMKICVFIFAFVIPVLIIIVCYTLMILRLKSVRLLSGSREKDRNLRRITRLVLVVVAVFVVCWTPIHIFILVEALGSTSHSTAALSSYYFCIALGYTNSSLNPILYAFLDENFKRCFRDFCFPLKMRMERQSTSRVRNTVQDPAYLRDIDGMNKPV
T2 sequence (P35372 whole entry): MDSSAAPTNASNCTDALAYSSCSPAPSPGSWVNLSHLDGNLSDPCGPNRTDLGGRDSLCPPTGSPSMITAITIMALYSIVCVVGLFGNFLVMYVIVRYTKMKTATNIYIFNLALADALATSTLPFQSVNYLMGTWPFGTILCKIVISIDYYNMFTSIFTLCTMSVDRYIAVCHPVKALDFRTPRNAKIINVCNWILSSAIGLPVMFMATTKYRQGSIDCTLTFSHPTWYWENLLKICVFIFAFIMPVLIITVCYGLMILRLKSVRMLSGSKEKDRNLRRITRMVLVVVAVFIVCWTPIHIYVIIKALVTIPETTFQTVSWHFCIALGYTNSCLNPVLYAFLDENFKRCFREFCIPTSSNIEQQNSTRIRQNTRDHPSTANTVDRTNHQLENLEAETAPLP
Chain of Delta-type opioid receptor (P41143 whole entry): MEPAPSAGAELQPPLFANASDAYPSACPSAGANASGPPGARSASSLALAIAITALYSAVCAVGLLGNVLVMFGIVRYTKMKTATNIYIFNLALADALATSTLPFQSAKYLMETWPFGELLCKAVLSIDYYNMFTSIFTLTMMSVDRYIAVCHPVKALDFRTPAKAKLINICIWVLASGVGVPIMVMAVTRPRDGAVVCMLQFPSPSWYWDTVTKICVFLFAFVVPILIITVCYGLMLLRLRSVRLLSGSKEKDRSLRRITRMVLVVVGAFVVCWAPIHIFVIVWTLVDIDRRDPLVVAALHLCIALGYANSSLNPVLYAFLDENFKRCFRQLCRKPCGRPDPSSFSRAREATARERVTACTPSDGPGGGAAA

A word on the Ki: it is the equilibrium dissociation constant of an inhibitor or competing ligand from its target. On to `CN1C[C@H]2Oc3c(O)cccc3[C@@]23CCC[C@@H]1C3` (relative stereo), for which the Ki is greater than 5200 nM in test [1], greater than 40000 nM in test [2] and 619 nM in test [3].
On to `CN1C[C@H]2Oc3ccc(O)cc3[C@@]23CCC[C@@H]1C3` (relative stereo), for which the Ki was greater than 5200 nM in test [1], 1080 nM in test [2] and 1500 nM in test [3].
For `Oc1ccc2c(c1)[C@]13CCC[C@H](C1)N(CCc1ccccc1)C[C@H]3O2` (relative stereo) the same measures were 1250 nM, 1230 nM and 67 nM.
Regarding `Oc1cccc2c1O[C@@H]1CN(CCc3ccccc3)[C@@H]3CCC[C@]21C3` (relative stereo), the Ratio Ki is 2 in test [4], 1200 in test [5] and 50 in test [6]. The Ki stood at 1230 nM in test [1], 51 nM in test [2] and 1.1 nM in test [3]. This compound also registered a Ke in test [7] of 1.79 nM. The Ratio Ke in test [8] came out at 3.

Source of the values: ChEMBL document CHEMBL1811836, “Probes for narcotic receptor mediated phenomena. Part 42: synthesis and in vitro pharmacological characterization of the N-methyl and N-phenethyl analogues of the racemic ortho-c and para-c oxide-bridged phenylmorphans” (Bioorg Med Chem, 2011).
